In brackets after ≈: the same amount, converted by molar mass.

Series [1] deals with DNA topoisomerase 4 subunit B (Escherichia coli K-12, UniProt P20083). The experiment in a line: Inhibition of Escherichia coli ParE.
The next series concerns the target DNA gyrase subunit B (Escherichia coli, UniProt P0AES6). The experiment in a line: Inhibition of Escherichia coli GyrB (1 to 220 residues) expressed in Escherichia coli BL21(DE3).
Series [2] has as its system Pseudomonas aeruginosa. The experiment in a line: Antibacterial activity against Pseudomonas aeruginosa PAO1 after 24 hrs by broth microdilution method. It is filed as functional. The following applies: PAO1, 24 h. Put shortly:
(§1)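 Broth microdilution per CLSI. Bacterial suspension adjusted to 1×10^6 CFU/mL in cation-adjusted Mueller–Hinton broth and mixed 1:1 with 2-fold serial compound dilutions. Final DMSO 2.5% v/v. Plates incubated at 35 °C with shaking at 140 rpm for 24 h.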
(In general: Dilution methods test growth across graded concentrations, often in twofold steps.)

Series [3] relates to Pseudomonas aeruginosa. The experiment in a line: Antibacterial activity against Pseudomonas aeruginosa harboring MexABCDXY deletion mutant after 24 hrs by broth microdilution method. It is filed as functional. Put shortly:
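Broth microdilution per CLSI. Bacterial suspensions adjusted to 1×10^6 CFU/mL in cation-adjusted Mueller–Hinton broth, mixed 1:1 with 2-fold serial compound dilutions (final DMSO 2.5% v/v). Incubation 35 °C, 140 rpm, 24 h.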

For series [4], the system named is Escherichia coli. The experiment in a line: Antibacterial activity against tolC deficient Escherichia coli after 24 hrs by broth microdilution method. The series is classed as functional. The gist of the method: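 Broth microdilution per CLSI guidelines. Inoculum adjusted to 1×10^6 CFU/mL in cation-adjusted Mueller–Hinton broth, added 1:1 to 2-fold serial compound dilutions; final DMSO 2.5% v/v. Plates incubated 35 °C, 140 rpm, 24 h.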

Series [5] is described as follows: Dissociation constant, pKa of compound by pH metric method. It is filed as physicochemical. Put shortly: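 Potentiometric (pH-metric) titration on an automated titrator, Gold Standard pH metric assay, run in triplicate.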
For series [6], the system named is Escherichia coli. The experiment in a line: Antibacterial activity against Escherichia coli after 24 hrs by broth microdilution method. It is filed as functional. The gist of the method: as §1
Series [7] concerns Escherichia coli. The experiment in a line: Selectivity ratio of IC50 for Escherichia coli ParE to IC50 for Escherichia coli GyrB (1 to 220 residues) expressed in Escherichia coli BL21(DE3).
Series [8] has as its system Pseudomonas aeruginosa. The experiment in a line: Antibacterial activity against Pseudomonas aeruginosa ARC3509 after 24 hrs by broth microdilution method. The following applies: ARC3509, 24 h. It is filed as functional. Put shortly: as §1
Series [9] has as its system Pseudomonas aeruginosa. The experiment in a line: Antibacterial activity against Pseudomonas aeruginosa ARC3916 after 24 hrs by broth microdilution method. It is filed as functional. To be noted: ARC3916, 24 h. Put shortly:
as §1

Series [10] has as its system Acinetobacter baumannii. The experiment in a line: Antibacterial activity against Acinetobacter baumannii ARC3486 after 24 hrs by broth microdilution method. The series is classed as functional. The following applies: ARC3486, 24 h. The gist of the method: as §1
The subject of series [11] is Pseudomonas aeruginosa. The experiment in a line: Antibacterial activity against Pseudomonas aeruginosa ARC3612 after 24 hrs by broth microdilution method. To be noted: ARC3612, 24 h. The series is classed as functional. Put shortly: as §1
Series [12] has as its system Acinetobacter baumannii. The experiment in a line: Antibacterial activity against Acinetobacter baumannii ARC3485 after 24 hrs by broth microdilution method. It is filed as functional. The following applies: ARC3485, 24 h. Put shortly: as §1
Series [13] has as its system Acinetobacter baumannii. The experiment in a line: Antibacterial activity against Acinetobacter baumannii ARC3513 after 24 hrs by broth microdilution method. The series is classed as functional. The following applies: ARC3513, 24 h. The gist of the method: as §1
Series [14] concerns Pseudomonas aeruginosa. The experiment in a line: Antibacterial activity against Pseudomonas aeruginosa ARC3611 after 24 hrs by broth microdilution method. It is filed as functional. The following applies: ARC3611, 24 h. Put shortly: as §1
Series [15] concerns Pseudomonas aeruginosa. The experiment in a line: Antibacterial activity against Pseudomonas aeruginosa ARC003 after 24 hrs by broth microdilution method. The series is classed as functional. To be noted: ARC003, 24 h. The gist of the method:
as §1

Series [16] relates to Acinetobacter baumannii. The experiment in a line: Antibacterial activity against Acinetobacter baumannii ARC2674 after 24 hrs by broth microdilution method. The series is classed as functional. The following applies: ARC2674, 24 h. Put shortly:
as §1

The test system of series [17] is Acinetobacter baumannii. The experiment in a line: Antibacterial activity against Acinetobacter baumannii ARC3495 after 24 hrs by broth microdilution method. The series is classed as functional. The following applies: ARC3495, 24 h. Put shortly:
as §1

The subject of series [18] is Acinetobacter baumannii. The experiment in a line: Antibacterial activity against Acinetobacter baumannii ARC3493 after 24 hrs by broth microdilution method. The series is classed as functional. The following applies: ARC3493, 24 h. The gist of the method:
as §1

Series [19] deals with Pseudomonas aeruginosa. The experiment in a line: Antibacterial activity against Pseudomonas aeruginosa ARC4060 after 24 hrs by broth microdilution method. It is filed as functional. The following applies: ARC4060, 24 h. The gist of the method:
as §1

Series [20] has as its system Acinetobacter baumannii. The experiment in a line: Antibacterial activity against Acinetobacter baumannii ARC3882 after 24 hrs by broth microdilution method. The series is classed as functional. To be noted: ARC3882, 24 h. The gist of the method: as §1
Series [21] deals with Pseudomonas aeruginosa. The experiment in a line: Antibacterial activity against Pseudomonas aeruginosa ARC3505 after 24 hrs by broth microdilution method. To be noted: ARC3505, 24 h. The series is classed as functional. Put shortly: as §1
Series [22] relates to Acinetobacter baumannii. The experiment in a line: Antibacterial activity against Acinetobacter baumannii ARC2779 after 24 hrs by broth microdilution method. It is filed as functional. To be noted: ARC2779, 24 h. The gist of the method:
as §1

For series [23], the system named is Acinetobacter baumannii. The experiment in a line: Antibacterial activity against Acinetobacter baumannii ARC2728 after 24 hrs by broth microdilution method. It is filed as functional. The following applies: ARC2728, 24 h. Put shortly:
as §1

Series [24] relates to Acinetobacter baumannii. The experiment in a line: Antibacterial activity against Acinetobacter baumannii ARC3657 after 24 hrs by broth microdilution method. The series is classed as functional. To be noted: ARC3657, 24 h. Put shortly:
as §1

Series [25] has as its system Acinetobacter baumannii. The experiment in a line: Antibacterial activity against Acinetobacter baumannii ARC3658 after 24 hrs by broth microdilution method. The series is classed as functional. To be noted: ARC3658, 24 h. Put shortly:
as §1

Series [26] has as its system Acinetobacter baumannii. The experiment in a line: Antibacterial activity against Acinetobacter baumannii ARC3515 after 24 hrs by broth microdilution method. The series is classed as functional. The following applies: ARC3515, 24 h. The gist of the method: as §1
Series [27] concerns Pseudomonas aeruginosa. The experiment in a line: Antibacterial activity against Pseudomonas aeruginosa ARC3607 after 24 hrs by broth microdilution method. The series is classed as functional. To be noted: ARC3607, 24 h. Put shortly: as §1
The subject of series [28] is Acinetobacter baumannii. The experiment in a line: Antibacterial activity against Acinetobacter baumannii ARC3659 after 24 hrs by broth microdilution method. The series is classed as functional. The following applies: ARC3659, 24 h. Put shortly: as §1
Series [29] deals with Acinetobacter baumannii. The experiment in a line: Antibacterial activity against Acinetobacter baumannii ARC3489 after 24 hrs by broth microdilution method. It is filed as functional. The following applies: ARC3489, 24 h. Put shortly:
as §1

Series [30] relates to Pseudomonas aeruginosa. The experiment in a line: Antibacterial activity against Pseudomonas aeruginosa ARC3506 after 24 hrs by broth microdilution method. To be noted: ARC3506, 24 h. It is filed as functional. The gist of the method: as §1
Series [31] relates to Acinetobacter baumannii. The experiment in a line: Antibacterial activity against Acinetobacter baumannii ARC2782 after 24 hrs by broth microdilution method. The series is classed as functional. The following applies: ARC2782, 24 h. The gist of the method: as §1
Series [32] deals with Pseudomonas aeruginosa. The experiment in a line: Antibacterial activity against Pseudomonas aeruginosa ARC3729 after 24 hrs by broth microdilution method. It is filed as functional. To be noted: ARC3729, 24 h. The gist of the method:
as §1

The test system of series [33] is Pseudomonas aeruginosa. The experiment in a line: Antibacterial activity against Pseudomonas aeruginosa ARC3504 after 24 hrs by broth microdilution method. The series is classed as functional. The following applies: ARC3504, 24 h. Put shortly:
as §1

Series [34] concerns Pseudomonas aeruginosa. The experiment in a line: Antibacterial activity against Pseudomonas aeruginosa ARC3606 after 24 hrs by broth microdilution method. The series is classed as functional. To be noted: ARC3606, 24 h. Put shortly:
as §1

Chain of DNA topoisomerase 4 subunit B (P20083 whole entry, the tested form may be a part): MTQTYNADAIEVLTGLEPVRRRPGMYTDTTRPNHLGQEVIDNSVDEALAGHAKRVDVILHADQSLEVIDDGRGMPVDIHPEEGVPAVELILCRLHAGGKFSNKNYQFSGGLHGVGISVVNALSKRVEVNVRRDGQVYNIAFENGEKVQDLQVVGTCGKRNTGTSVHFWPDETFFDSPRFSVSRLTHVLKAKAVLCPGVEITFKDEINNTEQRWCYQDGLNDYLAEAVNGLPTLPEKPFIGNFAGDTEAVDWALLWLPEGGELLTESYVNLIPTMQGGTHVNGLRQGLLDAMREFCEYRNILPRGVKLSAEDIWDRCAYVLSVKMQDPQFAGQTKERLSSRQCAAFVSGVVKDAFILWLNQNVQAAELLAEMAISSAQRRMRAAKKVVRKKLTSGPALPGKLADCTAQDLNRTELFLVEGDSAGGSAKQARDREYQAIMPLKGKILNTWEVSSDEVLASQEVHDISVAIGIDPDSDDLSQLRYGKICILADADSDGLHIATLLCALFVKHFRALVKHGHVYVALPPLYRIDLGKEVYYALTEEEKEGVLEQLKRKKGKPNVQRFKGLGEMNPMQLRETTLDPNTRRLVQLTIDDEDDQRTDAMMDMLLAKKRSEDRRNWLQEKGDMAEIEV

By IC50 is commonly meant the concentration that inhibits the measured activity by half. Higher therefore signals lower potency. As usually defined, the MIC is the lowest concentration that inhibits growth of the organism. High values mean a less susceptible organism, low ones a more susceptible organism. For orientation: pKa means the negative logarithm of the acid dissociation constant. In the case of `CCNC(=O)Nc1cc(-c2nc(C(F)(F)F)cs2)c(-c2cncc(C(=O)O)c2)cn1`, the IC50 in [1] was determined as 700 nM; against DNA gyrase subunit B it was 6 nM. In addition, the MIC against Pseudomonas aeruginosa [2], in the series with Pseudomonas aeruginosa [3], in the series on Escherichia coli [4] and in the series on Escherichia coli [6] was > 100 µg/mL each time. The compound further registered a pKa in [5] of 3.5. Besides, the Ratio IC50 in the series with Escherichia coli [7] is 100.
Turning to `C[C@@H](O)[C@H]1C(=O)N2C(C(=O)O)=C(S[C@@H]3CN[C@H](C(=O)N(C)C)C3)[C@H](C)[C@H]12` [MEROPENEM], the MIC against Pseudomonas aeruginosa [8] is 16 µg/mL (≈ 41.7 µM); in the series on Pseudomonas aeruginosa [9], 32 µg/mL (≈ 83.4 µM); against Acinetobacter baumannii [10] it was > 64 µg/mL; in the series with Pseudomonas aeruginosa [11], 32 µg/mL (≈ 83.4 µM); against Acinetobacter baumannii [12] it was 32 µg/mL (≈ 83.4 µM); in the series on Acinetobacter baumannii [13], 32 µg/mL (≈ 83.4 µM). The minimal inhibitory concentration (MIC) against Pseudomonas aeruginosa [14] is 4 µg/mL (≈ 10.4 µM); against Pseudomonas aeruginosa [15], 0.25 µg/mL (≈ 0.652 µM); against Acinetobacter baumannii [16], 16 µg/mL (≈ 41.7 µM); with Acinetobacter baumannii [17], > 64 µg/mL; in the series with Acinetobacter baumannii [18], > 64 µg/mL; against Pseudomonas aeruginosa [19], 16 µg/mL (≈ 41.7 µM). Also, the MIC in the series with Acinetobacter baumannii [20] is > 64 µg/mL; against Pseudomonas aeruginosa [21], 2 µg/mL (≈ 5.22 µM); against Acinetobacter baumannii [22], 16 µg/mL (≈ 41.7 µM); against Acinetobacter baumannii [23], 0.25 µg/mL (≈ 0.652 µM); with Acinetobacter baumannii [24], 1 µg/mL (≈ 2.61 µM); in the series with Acinetobacter baumannii [25] it was 32 µg/mL (≈ 83.4 µM). The minimum inhibitory concentration (MIC) against Acinetobacter baumannii [26] came to 4 µg/mL (≈ 10.4 µM); against Pseudomonas aeruginosa [27], 8 µg/mL (≈ 20.9 µM); with Acinetobacter baumannii [28], 16 µg/mL (≈ 41.7 µM); against Acinetobacter baumannii [29], 4 µg/mL (≈ 10.4 µM); in the series on Pseudomonas aeruginosa [30], 8 µg/mL (≈ 20.9 µM); against Acinetobacter baumannii [31], 16 µg/mL (≈ 41.7 µM). In addition, the minimum inhibitory concentration (MIC) in the series on Pseudomonas aeruginosa [32] is 32 µg/mL (≈ 83.4 µM); in the series with Pseudomonas aeruginosa [33], 4 µg/mL (≈ 10.4 µM); in the series on Pseudomonas aeruginosa [34], 4 µg/mL (≈ 10.4 µM).
